The species entered for experiment [1] is Mus musculus. The experiment in a line: Anti-inflammatory potency was measured in mice by modification of the croton oil ear assay. Also noted: reference not given here.
Experiment [2] is filed under the species Mus musculus. The experiment can be described thus: Anti-inflammatory potency was measured in mice at 5 hours by modification of the Tonelli croton oil ear assay. The experiment is classed as functional. The procedure, abridged: (§1)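 Topical dosing in mice. Compounds at 10^-4% to 10^-6% (w/v) were dissolved in 0.6–0.7% croton oil, in a vehicle of pyridine/water/diethyl ether 20:5:74 (v/v). 10 µL was applied to the inner aspect of both pinnae daily for 5 days. Animals were killed 5 h after the last dose, and 6-mm ear punch biopsies were weighed. Potency was calculated relative to betamethasone 17-valerate from the mean left-plus-right ear punch weights.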

For experiment [3], the species on record is Mus musculus. The experiment in a line: Anti-inflammatory potency was measured in mice at 5 hours by modification of the croton oil ear assay. The class given is functional. Put shortly: as §1

On to `COCC(=O)OCC(=O)[C@@]1(OC(=O)c2ccco2)[C@H](C)CC2C3CCC4=CC(=O)C=CC4(C)[C@@]3(Cl)C(O)CC21C` (stereo partly drawn), for which the Potency in the experiment filed under Mus musculus [1] was determined as 4.3.
As to `C[C@@H]1CC2C3CCC4=CC(=O)C=CC4(C)[C@@]3(Cl)C(O)CC2(C)[C@@]1(OC(=O)c1ccco1)C(=O)CCl` (stereo partly drawn), the Potency in the experiment filed under Mus musculus [2] worked out at 1; in the experiment listed under Mus musculus [1], 6.1.
The matching figures for `COCC(=O)OCC(=O)[C@@]1(OC(=O)c2ccco2)[C@H](C)CC2C3CCC4=CC(=O)C=CC4(C)[C@@]3(F)C(O)CC21C` (stereo partly drawn): 0.8 and 3.2.
For `C[C@@H]1CC2C3CCC4=CC(=O)C=CC4(C)[C@@]3(F)C(O)CC2(C)[C@@]1(OC(=O)c1ccco1)C(=O)CCl` (stereo partly drawn) the same measures were 1.6 and 2.3.
For `C[C@@H]1CC2C3CCC4=CC(=O)C=CC4(C)[C@@]3(F)C(O)CC2(C)[C@@]1(OC(=O)c1ccoc1)C(=O)CCl` (stereo partly drawn) the same measures were 1 and 1.2.
As to `CCC(=O)OCC(=O)[C@@]1(OC(=O)c2ccco2)[C@H](C)CC2C3CCC4=CC(=O)C=CC4(C)[C@@]3(F)C(O)CC21C` (stereo partly drawn), the Potency in the experiment filed under Mus musculus [2] was 2.1; in the experiment filed under Mus musculus [1] it was 6.8.
As for `C[C@@H]1C[C@H]2[C@@H]3CCC4=CC(=O)C=C[C@]4(C)[C@@]3(Cl)[C@@H](O)C[C@]2(C)[C@@]1(OC(=O)c1ccco1)C(=O)CF`, the Potency amounted to 1.4 in the experiment filed under Mus musculus [2] and 4.4 in the experiment listed under Mus musculus [1].
For `CC(=O)OCC(=O)[C@@]1(OC(=O)c2ccc(C)s2)[C@H](C)CC2C3CCC4=CC(=O)C=CC4(C)[C@@]3(F)C(O)CC21C` (stereo partly drawn) the same measures were 2.4 and 1.7.
The matching figures for `C=C1CC2C3CCC4=CC(=O)C=CC4(C)[C@@]3(F)C(O)CC2(C)[C@@]1(OC(=O)c1ccco1)C(=O)COC(C)=O` (stereo partly drawn): 0.5 and 1.1.
For `CC(=O)OCC(=O)[C@@]1(OC(=O)c2ccoc2)[C@H](C)CC2C3CCC4=CC(=O)C=CC4(C)[C@@]3(F)C(O)CC21C` (stereo partly drawn) the same measures were 2.9 and 3.2.
On to `C[C@H]1CC2C3CCC4=CC(=O)C=CC4(C)[C@@]3(F)C(O)CC2(C)[C@@]1(OC(=O)c1ccco1)C(=O)CCl` (stereo partly drawn), for which the Potency in the experiment listed under Mus musculus [2] was found to be 0.6; in the experiment listed under Mus musculus [1] it was 0.9.
For `CC(=O)OCC(=O)[C@@]1(OC(=O)c2ccco2)CCC2C3CCC4=CC(=O)C=CC4(C)C3C(O)CC21C` (stereo partly drawn) the same measures were 1.3 and 0.9.
For `C[C@H]1CC2C3CCC4=CC(=O)C=CC4(C)[C@@]3(F)C(O)CC2(C)[C@@]1(OC(=O)c1cccs1)C(=O)CCl` (stereo partly drawn) the same measures were 1.3 and 2.6.
The matching figures for `CC(=O)OCC(=O)[C@@]1(OC(=O)c2cccs2)[C@H](C)CC2C3CCC4=CC(=O)C=CC4(C)[C@@]3(F)C(O)CC21C` (stereo partly drawn): 1.6 and 2.9.
In the case of `C[C@@H]1CC2C3CCC4=CC(=O)C=CC4(C)[C@@]3(Cl)C(O)CC2(C)[C@@]1(OC(=O)c1cccs1)C(=O)CCl` (stereo partly drawn), the Potency amounted to 1.2 in the experiment listed under Mus musculus [2] and 4.5 in the experiment listed under Mus musculus [1].
For `C=C1CC2C3CCC4=CC(=O)C=CC4(C)C3C(O)CC2(C)[C@@]1(OC(=O)c1ccco1)C(=O)COC(C)=O` (stereo partly drawn) the same measures were 2.7 and 1.2.
`CCCC(=O)OCC(=O)[C@@]1(OC(=O)c2ccco2)[C@H](C)CC2C3CCC4=CC(=O)C=CC4(C)[C@@]3(F)C(O)CC21C` (stereo partly drawn) returned a Potency in the experiment filed under Mus musculus [2] of 1.1.
As to `C[C@@H]1CC2C3C[C@H](F)C4=CC(=O)C=CC4(C)[C@@]3(Cl)C(O)CC2(C)[C@@]1(OC(=O)c1ccco1)C(=O)CCl` (stereo partly drawn), the Potency in the experiment listed under Mus musculus [2] was 1.1; in the experiment filed under Mus musculus [1], 5.1.
For `CC(=O)OCC(=O)[C@@]1(OC(=O)c2ccco2)[C@@H](C)CC2C3CCC4=CC(=O)C=CC4(C)[C@@]3(F)C(O)CC21C` (stereo partly drawn) the same measures were 0.5 and 0.2.
In the case of `C=C1CC2C3CCC4=CC(=O)C=CC4(C)C3(Cl)C(O)CC2(C)[C@@]1(OC(=O)c1ccco1)C(=O)COC(C)=O` (stereo partly drawn), the Potency is listed as 2.2 in the experiment listed under Mus musculus [3] and 2.3 in the experiment filed under Mus musculus [2].
On to `CCC(=O)OCC(=O)[C@@]1(OC(=O)c2ccco2)[C@H](C)CC2C3CCC4=CC(=O)C=CC4(C)C3C(O)CC21C` (stereo partly drawn), for which the Potency stood at 1.1 in the experiment filed under Mus musculus [2] and 1.5 in the experiment filed under Mus musculus [1].
Take `CC(=O)OCC(=O)[C@@]1(OC(=O)c2ccco2)[C@H](C)CC2C3C[C@H](F)C4=CC(=O)C=CC4(C)C3C(O)CC21C` (stereo partly drawn): the Potency came to 2.7 in the experiment listed under Mus musculus [2] and 2.1 in the experiment listed under Mus musculus [1].
Turning to `CCCCC(=O)O[C@]1(C(=O)CO)[C@@H](C)C[C@H]2[C@@H]3CCC4=CC(=O)C=C[C@]4(C)[C@@]3(F)[C@@H](O)C[C@@]21C` [BETAMETHASONE VALERATE], the Potency in the experiment listed under Mus musculus [2] and in the experiment filed under Mus musculus [1] was 1 in each case.
Take `CC(=O)OCC(=O)[C@@]1(OC(=O)c2ccco2)[C@H](C)CC2C3CCC4=CC(=O)C=CC4(C)[C@@]3(F)C(O)CC21C` (stereo partly drawn): the figures for the Potency in the experiment filed under Mus musculus [2] and in the experiment listed under Mus musculus [1] were 1.7 and 2.2, respectively.
The matching figures for `CC(=O)OCC(=O)[C@@]1(OC(=O)c2ccco2)[C@H](C)CC2C3CCC4=CC(=O)C=CC4(C)[C@@]3(Cl)C(O)CC21C` (stereo partly drawn): 1.7 and 4.4.

These data come from ChEMBL document CHEMBL1123831, “17-Heteroaroyl esters of corticosteroids. 2. 11 beta-Hydroxy series” (1987).
